Results taken from ChEMBL document CHEMBL1123124, “New antihistaminic N-heterocyclic 4-piperidinamines. 2. Synthesis and antihistaminic activity of 1-[(4-fluorophenyl)methyl]-N-(4-piperidinyl)-1H-benzimidazol-2-a mines” (1985).

Key:
Type in all cases: functional
Rattus norvegicus [1] = assay: In vivo antihistaminic activity using compound 48/80 induced lethality test in rat after 2 hr of oral administration
How it was run: (§1)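 Protection was survival for 4 h after challenge. ED50 with confidence limits was calculated by Finney from five rats per dose and at least three doses of a geometric series (0.0025–40 mg/kg). Estimated ED50 used at least two rats per dose.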

Rattus norvegicus [2] = assay: In vivo antihistaminic activity using compound 48/80 induced lethality test after 1 hr of subcutaneous administration in rat; conditions: sc; how it was run: as §1
Cavia porcellus [3] = assay: In vivo histamine induced lethality after 3 hours of iv administration in guinea pig
Cavia porcellus [4] = assay: In vivo histamine induced lethality after 96 hours of iv administration in guinea pig
Cavia porcellus [5] = assay: In vivo histamine induced lethality after 48 hours of iv administration in guinea pig
How it was run: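 Male albino guinea pigs (280–360 g) were dosed orally 3, 24, 48 or 96 h before an iv challenge with histamine dihydrochloride (1.25 mg/kg). Protection was survival at 1 h. Doses rose in 2-fold steps from 0.0025 mg/kg, with at least three doses and 4–6 animals per dose and time point. PD50 with confidence limits was computed by Finney.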

Rattus norvegicus [6] = assay: Inhibition of mydriatic activity in rat after 2 hr of intraperitoneal administration.; conditions: ip
Cavia porcellus [7] = assay: In vivo histamine induced lethality after 8 hours of iv administration in guinea pig
Cavia porcellus [8] = assay: In vivo histamine induced lethality after 24 hours of iv administration in guinea pig
Rattus norvegicus [9] = assay: Inhibition of histamine skin reaction in rat after 2 hr of subcutaneous administration.; conditions: sc
Rattus norvegicus [10] = assay: Inhibition of serotonin skin reaction in rat after 2 hr of subcutaneous administration.; conditions: sc
Rattus norvegicus [11] = assay: Inhibition of histamine skin reaction in rat after 2 hr of oral administration.
How it was run: (§2)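 Test compound or solvent given orally to rats 2 h before four intradermal injections into clipped back: two of 50 μL histamine dihydrochloride (1 mg/mL in saline), two of 50 μL serotonin (2 μg/mL in saline). Then iv 0.5 mL of 0.5% trypan blue. Bluing of skin reactions scored 30 min later.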

Rattus norvegicus [12] = assay: Inhibition of mydriatic activity in rat after 2 hr of oral administration.
Rattus norvegicus [13] = assay: Inhibition of serotonin skin reaction in rat after 2 hr of oral administration.; how it was run: as §2
Rattus norvegicus [14] = assay: In vivo antihistaminic activity using compound 48/80 induced lethality test in rat after 2 hr( oral administration); how it was run: as §1

SMILES	ED50 (Rattus norvegicus [1])	ED50 (Rattus norvegicus [2])	further results
Fc1ccc(Cn2c(NC3CCN(CCCCOc4ccccc4)CC3)nc3ccccc32)cc1	0.63 mg/kg	0.63 mg/kg	–
Fc1ccc(Cn2c(NC3CCN(CCc4cccc5ccccc45)CC3)nc3ccccc32)cc1	0.63 mg/kg	1.25 mg/kg	–
Cl.NCCN1CCC(Nc2nc3ccccc3n2Cc2ccc(F)cc2)CC1	> 2.5 mg/kg	1.25 mg/kg	–
Cl.Fc1ccc(Cn2c(NC3CCN(CCN4CCOCC4)CC3)nc3ccccc32)cc1	2.5 mg/kg	0.31 mg/kg	–
CCn1nnn(CCN2CCC(Nc3nc4ccccc4n3Cc3ccc(F)cc3)CC2)c1=O	> 2.5 mg/kg	0.16 mg/kg	–
Fc1ccc(Cn2c(NC3CCN(CCc4ccncc4)CC3)nc3ccccc32)cc1	1.25 mg/kg	0.31 mg/kg	–
COc1ccc(C(=O)OCCN2CCC(Nc3nc4ccccc4n3Cc3ccc(F)cc3)CC2)cc1.Cl	0.63 mg/kg	0.31 mg/kg	–
CNC(=O)NCCN1CCC(Nc2nc3ccccc3n2Cc2ccc(F)cc2)CC1	> 2.5 mg/kg	0.02 mg/kg	–
Fc1ccc(Cn2c(NC3CCN(CCNCc4ccccc4)CC3)nc3ccccc32)cc1	> 2.5 mg/kg	1.25 mg/kg	–
OC(COc1ccccc1)CN1CCC(Nc2nc3ccccc3n2Cc2ccc(F)cc2)CC1 (stereo unspecified)	1.25 mg/kg	0.63 mg/kg	–
O=C(NCCN1CCC(Nc2nc3ccccc3n2Cc2ccc(F)cc2)CC1)c1ccc(F)cc1	2.5 mg/kg	0.31 mg/kg	–
COc1cccc(CCN2CCC(Nc3nc4ccccc4n3Cc3ccc(F)cc3)CC2)c1.Cl	0.31 mg/kg	0.31 mg/kg	–
COc1cc(CCN2CCC(Nc3nc4ccccc4n3Cc3ccc(F)cc3)CC2)cc(OC)c1OC.Cl	0.63 mg/kg	1.25 mg/kg	–
COc1ccccc1OCC(O)CN1CCC(Nc2nc3ccccc3n2Cc2ccc(F)cc2)CC1 (stereo unspecified)	0.63 mg/kg	1.25 mg/kg	–
CCNC(=O)COc1ccc(CCN2CCC(Nc3nc4ccccc4n3Cc3ccc(F)cc3)CC2)cc1	2.5 mg/kg	1.25 mg/kg	–
Cl.Oc1cccc(CCN2CCC(Nc3nc4ccccc4n3Cc3ccc(F)cc3)CC2)c1	0.31 mg/kg	0.16 mg/kg	–
Oc1ccc(CCN2CCC(Nc3nc4ccccc4n3Cc3ccc(F)cc3)CC2)cc1 [DESMETHEYLASTEMIZOLE]	0.1 mg/kg	0.16 mg/kg	ED50 (Cavia porcellus [3]): 0.19 mg/kg; ED50 (Cavia porcellus [4]): 0.27 mg/kg; ED50 (Cavia porcellus [5]): 0.12 mg/kg; ED50 (Rattus norvegicus [6]): > 40 mg/kg; ED50 (Cavia porcellus [7]): 0.08 mg/kg; ED50 (Cavia porcellus [8]): 0.06 mg/kg; ED50 (Rattus norvegicus [9]): 0.08 mg/kg; ED50 (Rattus norvegicus [10]): ≥ 0.63 mg/kg
CCOc1ccc(CCN2CCC(Nc3nc4ccccc4n3Cc3ccc(F)cc3)CC2)cc1	0.16 mg/kg	1.25 mg/kg	–
CN1CCC(=C2c3ccccc3C=Cc3ccccc32)CC1 [CYPROHEPTADINE]	–	–	ED50 (Cavia porcellus [3]): 0.08 mg/kg; ED50 (Rattus norvegicus [11]): 0.89 mg/kg; ED50 (Cavia porcellus [7]): 0.88 mg/kg; ED50 (Rattus norvegicus [12]): 9.36 mg/kg; ED50 (Cavia porcellus [8]): > 2.5 mg/kg; ED50 (Rattus norvegicus [13]): 2.35 mg/kg; ED50 (Rattus norvegicus [14]): 1.13 mg/kg
CNC(=O)Oc1ccc(CCN2CCC(Nc3nc4ccccc4n3Cc3ccc(F)cc3)CC2)cc1	2.5 mg/kg	1.25 mg/kg	–
Fc1ccc(Cn2c(NC3CCN(CCCOc4ccccc4)CC3)nc3ccccc32)cc1	0.31 mg/kg	1.25 mg/kg	–
CSc1ccc(CCN2CCC(Nc3nc4ccccc4n3Cc3ccc(F)cc3)CC2)cc1	1.25 mg/kg	0.63 mg/kg	–
Fc1ccc(Cn2c(NC3CCN(C/C=C/c4ccccc4)CC3)nc3ccccc32)cc1	> 2.5 mg/kg	1.25 mg/kg	–
Br.Br.Fc1ccc(Cn2c(NC3CCNCC3)nc3ccccc32)cc1	1.02 mg/kg	0.056 mg/kg	–
